According to publication PMC6279569 (Clinical cancer research : an official journal of the …, 2018):

Legend:
SK-N-DZ and H524 cells = assay: Cell cycle analysis by PI flow cytometry, cancer cells; assay type: cell-based, human
[1] = tested on: SK-N-BE(2)c, H82 and H526 cells; assay: DNA combing analysis of replication fork extension; assay type: cell-based, human; conditions: 0.2 µM, 20 minutes, vs untreated control
How it was run: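 Synchronized S-phase cells (DMEM, 10% FBS) pulsed with CldU for 10 min, washed, then IdU for 20 min with or without 0.2 µM compound. Cells lysed on slides and DNA fibres spread. Fibres immunostained for CldU (green) and IdU (red). Segment lengths from more than 30 fibres averaged ± SD. IdU lengths compared with the untreated control by Student's t-test.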

[2] = tested on: xenograft tumors of SK-N-BE(2)c, SK-N-AS, MDA-MB-468 and H82; assay: In vivo xenograft tumor model; conditions: 40 mg/kg once daily by oral gavage
γH2A.X in 7SM0032 cells = assay: Western blot, non-malignant cells; assay type: cell-based, human; conditions: 500 nM AOH1160
How it was run: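 7SM0032 cells treated with 500 nM compound for the indicated times, then lysed directly in Laemmli buffer on the plate. Immunoblot membranes blocked in 5% nonfat milk and probed with anti-γH2A.X. Detection with peroxidase-conjugated secondary antibody and ECL.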

human TRβ = target: T1, human TRβ (Homo sapiens, UniProt P10828); assay: Human thyroid hormone receptor beta; assay type: cell-based; conditions: various concentrations, 24 h
T1 sequence (P10828 1-461): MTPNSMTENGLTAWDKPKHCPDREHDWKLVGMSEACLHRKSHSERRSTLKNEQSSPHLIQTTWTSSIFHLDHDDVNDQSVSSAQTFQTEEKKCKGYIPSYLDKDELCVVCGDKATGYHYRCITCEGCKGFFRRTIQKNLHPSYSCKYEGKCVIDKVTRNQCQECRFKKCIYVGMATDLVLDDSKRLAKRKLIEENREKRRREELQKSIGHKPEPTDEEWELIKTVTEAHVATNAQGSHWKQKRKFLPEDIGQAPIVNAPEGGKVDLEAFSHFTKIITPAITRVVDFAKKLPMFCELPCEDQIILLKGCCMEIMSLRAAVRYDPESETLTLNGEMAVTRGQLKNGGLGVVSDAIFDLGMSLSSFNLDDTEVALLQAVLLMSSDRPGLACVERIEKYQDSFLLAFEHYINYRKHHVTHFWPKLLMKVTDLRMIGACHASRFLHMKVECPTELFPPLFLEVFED
How it was run: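 Commercial reporter cells constitutively expressing human TRβ, with luciferase driven by a TRβ-responsive promoter. Treated for 24 h with various concentrations of T3 (reference agonist) or test compound. TRβ activity read as luciferase relative luminescence units on a plate reader.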

[3] = Stability in plasma, monkey; assay type: in vitro ADME; conditions: 37°C
How it was run: (§1)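 Test compound was incubated in plasma at 37 °C, with aliquots removed at various times. Remaining parent was quantified by LC-MS/MS (UPLC gradient, positive-ion electrospray) and expressed as percent of input concentration.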

SK-N-DZ NB cells = assay: Clonogenic assay with cisplatin, SK-N-DZ; assay type: cell-based, human; conditions: 500 nM AOH1160, 18 h
How it was run: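 300 SK-N-DZ cells per 60-mm dish, attached overnight, then treated 18 h with or without various cisplatin concentrations, with or without 500 nM test compound. After two washes, cells were grown 3 weeks in fresh medium changed every 3 d. Colonies were stained with 0.5% crystal violet and counted. Combination index used the Bliss independence model: CI = (E_A+E_B−E_A*E_B)/E_AB.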

[4] = Stability in plasma, canine; assay type: in vitro ADME; conditions: 37°C
How it was run: as §1

[5] = mouse, in vivo
[6] = tested on: non-malignant cells (PBMC, 7SM0032, MCF10A, mammary epithelial cells, small airway epithelial cells); assay: Cell growth, CellTitor-Glo assay, non-malignant cells; assay type: cell-based; conditions: human PBMCs, 7SM0032 cells
7SM0032 and SAEC cells = assay: Cell cycle analysis by PI flow cytometry, non-malignant cells; assay type: cell-based, human; conditions: 500 nM AOH1160
How it was run: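 7SM0032 cells (hEPM-1 medium) and SAEC (SAGM medium), 37°C, 5% CO2. Seeded at 1×10⁵/ml and attached overnight. Exposed to 500 nM test compound for the indicated time (methods: 6 or 24 h). Fixed in 60% ethanol, stained with propidium iodide, and analysed by flow cytometry. Cell-cycle populations, including sub-G1, were modelled from PI intensity.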

normal neural stem cells = assay: Cell growth of normal neural stem cells; assay type: cell-based; conditions: 1 µM, 72 hours; NSC005-007
How it was run: (§2)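 Cells derived from WHO grade IV glioblastoma or primary brain tissue, grown as neurospheres in DMEM/F12 with 20 ng/ml EGF, 20 ng/ml FGF, 5 µg/ml heparin, B27 and 2 mM L-glutamine. Seeded at 5 × 10³/ml or 3 × 10⁴/ml. Given DMSO or 1 µM compound for 72 h. Growth read by CellTiter-Glo luminescence relative to DMSO control, ± S.D.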

[7] = tested on: γH2A.X, caspase-3 and caspase-9 in cancer cells; assay: Western blot, cancer cells; assay type: cell-based, human
How it was run: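 Conditions: SK-N-DZ cells with 3 µM AOH39 for 0, 6 or 24 h; cancer cells with 500 nM AOH1160 for the indicated times. Cells were lysed in Laemmli buffer, sonicated, run on 4–12% SDS-PAGE and blotted to nitrocellulose. After 5% milk block, blots were probed for γH2A.X, total H2A.X, cleaved and full-length caspase-3, and cleaved caspase-9. Detection used peroxidase secondaries and ECL.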

carboxyl esterase, ES-1 = target: T2, carboxyl esterase, ES-1 (Mus musculus, UniProt P23953); assay: Stability in plasma, rodent; assay type: in vitro ADME
T2 sequence (P23953 19-554): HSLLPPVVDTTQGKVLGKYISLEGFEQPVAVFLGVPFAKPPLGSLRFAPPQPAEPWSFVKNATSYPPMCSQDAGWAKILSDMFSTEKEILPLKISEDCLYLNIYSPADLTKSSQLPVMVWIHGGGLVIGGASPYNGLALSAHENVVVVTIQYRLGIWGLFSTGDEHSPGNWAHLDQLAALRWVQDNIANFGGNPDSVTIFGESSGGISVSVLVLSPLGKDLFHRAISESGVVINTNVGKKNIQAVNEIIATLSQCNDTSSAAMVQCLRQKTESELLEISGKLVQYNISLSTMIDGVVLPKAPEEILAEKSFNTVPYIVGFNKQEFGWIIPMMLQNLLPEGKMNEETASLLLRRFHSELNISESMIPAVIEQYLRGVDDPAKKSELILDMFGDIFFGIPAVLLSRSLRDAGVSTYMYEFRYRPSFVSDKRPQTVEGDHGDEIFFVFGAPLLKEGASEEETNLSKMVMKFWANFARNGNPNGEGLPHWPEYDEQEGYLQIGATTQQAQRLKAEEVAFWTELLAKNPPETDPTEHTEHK
How it was run: as §1

[8] = tested on: HR-mediated DSB repair in DR-GFP cells; assay: Double stranded DNA break repair assay, DR-GFP; assay type: cell-based
How it was run: (§3)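 U2OS-derived reporter lines carry stable GFP reporters: DR-GFP for HR and EJ5-GFP for end joining. Cells were grown in DMEM/10% FBS, seeded at 2.5×10⁴ cells/cm² and attached overnight. They were lipofected with an I-SceI expression plasmid; after 3 h, medium was replaced with fresh medium containing test compound at various concentrations (DMSO control). GFP-positive fraction was measured by flow cytometry 3 d post-transfection, relative to control.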

7SM0032 cells = assay: TUNEL assay, non-malignant cells; assay type: cell-based; conditions: 500 nM AOH1160, 24 h
How it was run: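 7SM0032 cells (hEPM-1 medium, 37°C, 5% CO2) seeded at 1×10⁵/ml on chamber slides. Once attached, treated with 500 nM compound for 24 h. Fixed and labelled by TUNEL using a TMR-red in situ cell death kit. Red fluorescence at free DNA ends scored as apoptotic cells.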

SK-N-DZ cells = assay: TUNEL assay, cancer cells; assay type: cell-based, human; conditions: 500 nM AOH1160, 24 h
How it was run: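 Cells were seeded at 1×10⁵/ml on chamber slides. Once attached, they were treated 24 h with 500 nM test compound, then fixed. Apoptosis was detected by TUNEL with a TMR red in situ cell death kit; red TMR fluorescence marks free DNA ends.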

Pharmacokinetic = assay type: in vivo, ES1^e/SCID mice
How it was run: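 Test compound was dissolved at 60 °C under nitrogen in vehicle (Kolliphor HS 15, Poloxamer 407, BHA, BHT, propyl gallate). It was diluted to 4 mg/mL in 1:1 water:vehicle just before dosing and given orally at 40 mg/kg to male and female ES1^e/SCID mice. Plasma was taken by cardiac puncture at 0–24 h (3 male + 3 female per time point). Levels were measured by LC-MS/MS (positive ESI, MRM); PK parameters were derived by non-compartmental analysis.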

Recombinant human PCNA = Recombinant human PCNA (Homo sapiens, UniProt P12004); assay: Saturation Transfer Difference; assay type: binding; conditions: T3 50 µM, AOH1160 expected 16 µM, 1 µM PCNA
Recombinant human PCNA, sequence (P12004 whole entry): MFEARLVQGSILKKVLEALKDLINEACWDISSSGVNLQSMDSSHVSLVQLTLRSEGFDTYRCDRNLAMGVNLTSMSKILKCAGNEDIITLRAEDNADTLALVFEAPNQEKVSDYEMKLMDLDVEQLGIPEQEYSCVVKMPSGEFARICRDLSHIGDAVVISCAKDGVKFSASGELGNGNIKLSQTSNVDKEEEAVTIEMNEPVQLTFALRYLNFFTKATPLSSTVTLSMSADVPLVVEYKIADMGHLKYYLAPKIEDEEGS
How it was run: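 Recombinant human PCNA (1 µM) in 15 mM D₂O phosphate buffer, pH 7.2, with 10 µM deuterated DTT and 2% D₆-DMSO. T3 (50 µM) was run with and without test compound; 4 µM DSS served as internal reference for ligand concentration. Spectra were taken at 25 °C, 700 MHz, cryoprobe. Saturation was at 0.9 ppm and reference at −30 ppm, acquired interleaved. STD = (I_Ref − I_STD)/I_Ref.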

[9] = Stability in plasma, Es1e/SCID mice; assay type: in vitro ADME; conditions: Es1^e/SCID mouse plasma, 37°C
How it was run: as §1

glioblastoma stem cells = assay: Cell growth of glioblastoma stem cells; assay type: cell-based, human; conditions: 1 µM, 72 hours; PBT003, PBT707, PBT017
How it was run: as §2

[10] = Stability in plasma, human; assay type: in vitro ADME; conditions: 37°C
How it was run: as §1

[11] = tested on: EJ-mediated DSB repair in EJ5-GFP cells; assay: Double stranded DNA break repair assay, EJ5-GFP; assay type: cell-based; conditions: 4 µM AOH39
How it was run: as §3

O=C(CNC(=O)c1cccc2ccccc12)Nc1ccccc1Oc1ccccc1 [AOH1160]
maximum concentration achievable under STD NMR condition (15 mM D2O phosphate buffer, 2% D6-DMSO, determined by 1D NMR spectra): approximately 14.5 µM | permeability (not told): high permeability | apoptosis (sub-G1 population) (SK-N-DZ and H524 cells; 500 nM AOH1160): promotes apoptosis | cell cycle effect (SK-N-DZ and H524 cells; neuroblastoma and small cell lung cancer cells, 500 nM AOH1160): causes cell cycle arrest | length of IdU-incorporated DNA strands (replication fork extension) [1]: significantly shorter IdU-incorporated DNA strands | tumor burden ([2]; vs vehicle): significantly reduced tumor burden | death or weight loss ([2]; data not shown): did not cause any death or significant weight loss | intracellular γH2A.X level in non-malignant cells (γH2A.X in 7SM0032 cells): Nor does it increase intracellular γH2A.X level | thyroid hormone activity in TR reporter assay (human TRβ): neither AOH1160 nor AOH39 showed any thyroid hormone activity | stability in plasma [3]: stable | sensitivity to cisplatin, colony formation (SK-N-DZ NB cells): more sensitive to cisplatin treatment in the presence of AOH1160 | stability in plasma [4]: stable | toxicity in repeated dose study [5]: No significant toxicity was observed | concentration up to which not significantly toxic [6]: at least 5 µM | cell cycle profiles of non-malignant cells (7SM0032 and SAEC cells): doesn’t significantly change the cell cycle profiles | growth of normal neural stem cells (normal neural stem cells): without significantly affecting the growth of normal neural stem cells | caspase activation ([7]; cancer cells, 500 nM AOH1160): activation of caspase-3 and caspase-9 | γH2A.X levels ([7]; cancer cells, 500 nM AOH1160): increases γH2A.X levels | sensitivity to cleavage by ES-1 (carboxyl esterase, ES-1; amide hydrolysis): sensitive to cleavage by the carboxyl esterase, ES-1 | stability in plasma (carboxyl esterase, ES-1; rodent plasma, 37°C): not stable | HR-mediated DNA repair ([8]; various concentrations of AOH1160): blocks DNA repair in DR-GFP | apoptosis by TUNEL in non-malignant cells (7SM0032 cells): Nor does it increase intracellular γH2A.X level (Fig 4b) or induce apoptosis | apoptosis by TUNEL (SK-N-DZ cells): increase in apoptosis | half-life in vivo (Pharmacokinetic; PO, 40 mg/kg): about 3.5 h | oral availability (Pharmacokinetic; PO, 40 mg/kg): available to the animal through the oral dosing route | peak concentration (CMAX) (Pharmacokinetic; PO, 40 mg/kg): well above the calculated IC50 of most cancer cell lines | metabolites in animal plasma (Pharmacokinetic; mouse, in vivo): Metabolites derived from AOH1160 hydroxylation were observed | effect on STD values of T3 (Recombinant human PCNA): caused reduction of STD values of T3 | stability in plasma [9]: stable | growth of glioblastoma stem cells (glioblastoma stem cells): inhibited the growth of glioblastoma stem cells | stability in plasma [10]: stable

O=C(CNC(=O)c1cccc2ccccc12)Nc1ccccc1Cc1ccccc1 [AOH39]
cell cycle effect (SK-N-DZ and H524 cells; SK-N-DZ, 3 µM AOH39, 6 or 24 h): caused cell cycle arrest of cancer cells at the S and, to a larger degree, G2/M phases | apoptosis (sub-G1 population) (SK-N-DZ and H524 cells; SK-N-DZ, 3 µM AOH39, 24 h): cancer cells start to die through apoptosis | thyroid hormone activity in TR reporter assay (human TRβ): neither AOH1160 nor AOH39 showed any thyroid hormone activity | EJ-mediated DNA repair [11]: without exerting any statistically significant effect on EJ | intracellular γH2A.X levels ([7]; SK-N-DZ, 3 µM AOH39): enhanced intracellular γH2A.X levels | HR-mediated DNA repair ([8]; 4 µM AOH39): inhibited HR-mediated DNA repair
